Hep lipid drop = modulators of hepatic lipid droplet formation | AML12 mouse hepatocytes, oleate lipid droplets, BODIPY imaging | inhibition, % at 6.5 µM | 240,000 tested, 0.4% active | AID 1656;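 active = lipid droplet intensity inhibited by at least 50%, with more than 500 cells counted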
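Assay system: AML12 mouse liver cells | Compound dosing: One dose, 6.5 µM compound | Read-out basis: Droplet intensity reduction, % inhibition | Measured by: Fluorescence imaging, 20x objective, two fields per well | Schedule: Overnight treatment with compound plus oleate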
Arr AP2 block = inhibitors of human beta-arrestin and AP2 interaction; inhibition, % at 10 µM; FITC-arrestin peptide / GST-AP2 beads, flow cytometry; AP2 beta2 appendage carries R879A mutation; 340,000 tested, 0.31% active;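 active = inhibition above a set limit, near 3 SD of compounds lacking own fluorescence, cut at about 54% in these data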;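 note: plate controls were DMSO wells for no effect and 5 µM unlabelled arrestin peptide for full effect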
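Material – GST-tagged AP2 beta2-adaptin appendage (R879A) on 4 µm glutathione beads · Probe or stimulus – fluorescein-tagged arrestin peptide at 50 nM final · Timing – 12 min plus 1 h, RT · Detection – bead flow cytometry, FITC channel · Read-out basis – inhibition as reduced fluorescein signal on beads, percent · Medium – PBS plus Tween 20 (0.05%) and BSA (0.1%)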
p-CIP stab down = lowers stability of the mouse p/CIP coactivator protein. Q05BA5. decrease of EGFP signal, % at 10 µM. 290,000 tested, 0.01% active. F442A p/CIP-EGFP cells, EGFP fluorescence, 16 h;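 active = EGFP signal decrease of at least 30% at 10 µM or well 3 SD below plate mean, unless failing retest; inactive = the rest, including hits failing retest or dose response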
Target sequence (Q05BA5 1-1403): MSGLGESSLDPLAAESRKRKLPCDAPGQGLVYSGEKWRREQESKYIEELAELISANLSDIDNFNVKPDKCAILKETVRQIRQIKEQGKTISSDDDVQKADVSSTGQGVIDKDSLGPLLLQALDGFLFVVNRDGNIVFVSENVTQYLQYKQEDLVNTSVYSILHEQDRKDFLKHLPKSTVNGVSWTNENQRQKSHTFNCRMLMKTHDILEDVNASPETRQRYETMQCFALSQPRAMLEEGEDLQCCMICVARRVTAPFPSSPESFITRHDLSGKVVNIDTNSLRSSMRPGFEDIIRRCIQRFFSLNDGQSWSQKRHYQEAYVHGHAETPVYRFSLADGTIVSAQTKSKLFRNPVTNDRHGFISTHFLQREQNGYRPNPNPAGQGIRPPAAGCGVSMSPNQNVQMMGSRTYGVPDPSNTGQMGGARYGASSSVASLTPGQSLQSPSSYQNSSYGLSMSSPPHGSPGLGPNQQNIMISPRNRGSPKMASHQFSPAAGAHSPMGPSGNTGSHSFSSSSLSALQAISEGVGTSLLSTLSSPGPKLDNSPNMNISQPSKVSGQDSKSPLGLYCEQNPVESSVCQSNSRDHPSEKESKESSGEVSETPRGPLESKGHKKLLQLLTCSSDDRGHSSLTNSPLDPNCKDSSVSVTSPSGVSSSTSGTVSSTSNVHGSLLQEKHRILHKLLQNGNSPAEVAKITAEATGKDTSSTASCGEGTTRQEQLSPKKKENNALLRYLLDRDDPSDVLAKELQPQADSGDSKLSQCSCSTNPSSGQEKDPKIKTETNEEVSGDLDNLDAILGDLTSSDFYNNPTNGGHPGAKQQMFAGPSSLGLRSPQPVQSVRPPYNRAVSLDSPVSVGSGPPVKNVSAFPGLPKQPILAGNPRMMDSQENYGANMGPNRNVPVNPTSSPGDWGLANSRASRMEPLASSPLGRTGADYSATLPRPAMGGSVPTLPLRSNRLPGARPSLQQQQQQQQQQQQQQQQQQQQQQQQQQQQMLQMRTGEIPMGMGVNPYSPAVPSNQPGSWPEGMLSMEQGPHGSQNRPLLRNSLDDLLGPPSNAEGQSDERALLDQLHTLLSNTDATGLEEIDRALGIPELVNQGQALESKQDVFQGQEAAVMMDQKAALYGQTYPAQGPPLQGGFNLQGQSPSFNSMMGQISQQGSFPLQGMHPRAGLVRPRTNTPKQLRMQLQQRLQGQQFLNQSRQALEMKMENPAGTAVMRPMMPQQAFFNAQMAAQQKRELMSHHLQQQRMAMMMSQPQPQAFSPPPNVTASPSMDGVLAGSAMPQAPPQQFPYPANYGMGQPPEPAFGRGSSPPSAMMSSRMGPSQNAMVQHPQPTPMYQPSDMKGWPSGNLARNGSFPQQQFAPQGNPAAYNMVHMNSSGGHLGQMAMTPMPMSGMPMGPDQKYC
Fh CTSL1 inh = cathepsin L1 inhibition, PFM18AAP counter-screen; inhibition, % at 5.96 µM; recombinant F. hepatica cathepsin L1, Z-Leu-Arg-MCA fluorescence; 300,000 tested, 0.49% active;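 active = inhibition above the mean of all tested compounds plus 3 SD, set per screening campaign, cut at about 17% in these data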;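 note: 0% = plate median of test compound wells and 100% = 1 µM Z-Phe-Ala-diazomethylketone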
Lipid drop inh = hepatic lipid droplet formation inhibition, confirmed. shares compounds with Hep lipid drop. AML12 mouse hepatocytes, BODIPY lipid droplet imaging; droplets induced with 100 µM oleic acid. inhibition, % at 5.2 µM. 870 tested, 65% active. AID 463183;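 active = inhibition of lipid droplet metric at least 50%, with more than 300 cells in each of four replicates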;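 note: plate controls were DMSO with oleic acid for no effect and 5 µM Triacsin-C for full effect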
AML12 cytotox = toxic to AML12 mouse hepatocytes in counter-screen; shares compounds with Hep lipid drop; AID 463200; 870 tested, 3% active; z-score at 5 µM; DAPI nuclear morphology cytotoxicity imaging; stronger effect = higher value; cells fed 100 µM oleate overnight; in the data active = z-score above about 6.3;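 note: compound exposure lasted overnight at 37 °C before fixation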
AML12 tox conf = AML12 hepatocyte cytotoxicity, confirmed; shares compounds with Hep lipid drop; AML12 mouse hepatocyte viability, ATP luminescence; cells loaded with 100 µM oleic acid; cytotoxicity, % at 50 µM; 530 tested, under 10 active; AID 463219;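 active = cytotoxicity above 50% in each of four replicates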;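 note: compound exposure lasted overnight at 37 °C before the ATP read; 0% = DMSO-treated cells and 100% = wells with no cells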
An asterisk follows results filed as active; x = no result given. Sampled rows, rich in hits. Any-hit rate of the full collection: about 1%.

SMILES	Hep lipid drop	Arr AP2 block	p-CIP stab down	Fh CTSL1 inh	others
CCCCOc1ccc(-c2ncc(Cl)cn2)cc1	8	-2	-12	0
COc1ccccc1NC(=O)c1cc(S(=O)(=O)N2CCOCC2)ccc1Cl	0	4	-5	3
COc1ccc(C(=O)Nc2ccc(Cl)cc2C(=O)NCc2ccco2)cc1	-14	11	-16	0
COc1ccc(C(=O)CC(c2ccccc2)C2CCCCC2=O)cc1 (stereo not drawn)	-3	15	-1	-3
COc1ccccc1NC1=NC(C)(C)N=C(N)N1	x	-3	-8	1
CCOC(=O)CN(C(=O)CSc1nnc(CNc2ccc(F)cc2)n1CC)c1ccc(F)cc1	0	8	-13	0
O=C1NC(=O)C(=O)N1	x	-3	x	-5
O=C(CNc1ccccc1)N/N=C/c1cn(-c2ccccc2)nc1-c1ccccc1	58*	0	-10	1	Lipid drop inh=38;AML12 cytotox=0.37
COc1ccc(S(=O)(=O)N2CCOCC2)cc1NC(=O)c1ccccc1C	51*	20	5	3	Lipid drop inh=-13;AML12 cytotox=-0.58
CCCN1C(=O)SC(CC(=O)Nc2ccc(C)cc2)C1=O (stereo not drawn)	3	-6	-2	3
COc1ccc(Cl)cc1NC(=O)c1ccccc1C	-10	1	0	1
CCC(C)C(NC(=O)c1ccccc1NC(=O)c1ccc(OC)cc1)C(=O)NCc1ccco1 (stereo not drawn)	70*	-3	-4	45*	Lipid drop inh=100*;AML12 cytotox=-0.82;AML12 tox conf=12
NC(=O)CSc1nnnn1CC(CC(=O)O)c1ccccc1 (stereo not drawn)	4	8	-1	-2
CCC1(c2ccccc2)NC(=O)N(CC(=O)N(C)Cc2c(F)cccc2Cl)C1=O (stereo not drawn)	81*	17	-12	4	Lipid drop inh=99*;AML12 cytotox=0.2;AML12 tox conf=14
NS(=O)(=O)c1cc(C(=O)NNC(=O)c2ccc3c(c2)OCO3)ccc1Cl	x	4	x	x
NC(=O)c1cc([N+](=O)[O-])ccc1N1CCCCC1	7	-4	-12	-2
CCOc1ccc(CCNC(=O)Cn2cccc2C(=O)c2ccccc2)cc1OCC	84*	9	-15	3	Lipid drop inh=109*;AML12 cytotox=0.41;AML12 tox conf=13
CCOc1cc(C(=O)Nc2ccc(N3CCN(S(C)(=O)=O)CC3)cc2)cc(OCC)c1OCC	61*	0	-8	5	Lipid drop inh=93*;AML12 cytotox=0.8;AML12 tox conf=7
Cc1cc(N2CCN(C)CC2)n2nc(-c3ccc(Cl)cc3)nc2n1	61*	15	-4	3	Lipid drop inh=22;AML12 cytotox=-0.26
CCOc1ccc2c(c1)-c1c(ssc1=S)C(C)(C)N2C(=O)c1ccco1	75*	3	6	2	Lipid drop inh=90*;AML12 cytotox=21*
CCOc1ccc(CC(=O)Nc2ccc(NC(=O)c3ccco3)cc2)cc1OCC	57*	23	10	x	Lipid drop inh=98*;AML12 cytotox=-0.086;AML12 tox conf=9
COc1ccc(CNC(=O)C2CCCN(C(=O)Nc3ccccc3OC)C2)cc1 (stereo not drawn)	81*	1	3	-4	Lipid drop inh=99*;AML12 cytotox=-0.73;AML12 tox conf=10
Cc1cc(C(=O)CN2C(=O)c3ccccc3S2(=O)=O)c(C)n1-c1ccccc1	65*	-3	-3	2	Lipid drop inh=24;AML12 cytotox=-0.28
O=C(COc1cccc2cccnc12)Nc1nccs1	x	4	-11	-2
CCOc1ccccc1NC(=O)CSc1nnc(Cn2c(=O)sc3ccccc32)n1C	53*	-6	-14	6	Lipid drop inh=41;AML12 cytotox=-0.27
SMILES	Hep lipid drop	Arr AP2 block	p-CIP stab down	Fh CTSL1 inh	others
Cc1[nH]c2ccccc2c1/C=N/NC(N)=S	6	-2	-10	92*
CCOc1ccc(CCNC(=O)CCC(=O)N2CCSc3ccccc32)cc1OCC	91*	-2	0	0	Lipid drop inh=110*;AML12 cytotox=-0.67;AML12 tox conf=18
O=C(N/N=C/c1ccccc1OCc1ccccc1Cl)c1cccnc1	0	-5	10	7
C=CCN(C(=O)c1csnn1)C(C(=O)NC1CCCCC1)c1ccccc1F (stereo not drawn)	56*	8	0	-1	Lipid drop inh=93*;AML12 cytotox=-0.66;AML12 tox conf=12
O=C(NCCc1ccccc1)C1CCN(S(=O)(=O)c2ccccc2)CC1	16	-2	-9	2
CC(C)c1onc(C(=O)NCc2ccc(Cl)cc2)c1[N+](=O)[O-]	12	-11	-4	3
COc1cccc(CNC(=O)COC(=O)c2c(C)nn(-c3ccccc3)c2Cl)c1	x	-6	x	x
O=C(Nc1ccc(-c2nc3ncccc3o2)cc1)c1ccco1	17	-5	-13	13
NC(=O)CSc1ncnc2c1oc1ccccc12	x	5	-21	0
C(=N/n1c2ccccc2c2ccccc21)/c1ccco1	-1	-2	-1	0
Cc1c(C#N)c(NC(=O)CCl)n(Cc2ccc(F)cc2)c1C	-3	0	-6	12
C#CCOCCOCCOCCNc1nc(N2CCOCC2)nc(N2CCN(C(=O)[C@H]([C@@H](C)CC)n3cc([C@@H](N)Cc4ccc(O)cc4)nn3)CC2)n1	55*	6	-9	-3	Lipid drop inh=13;AML12 cytotox=-0.7
CSc1ccccc1NC(=O)Nc1cccc(Cl)c1Cl	3	7	6	2
C/C(=N\NC(N)=S)C1(C)CC2(CC(C)(C)OC2=O)C(=O)O1 (stereo not drawn)	3	-13	-16	19*
COC(=O)c1scc(C)c1NC(=O)Nc1ccccc1	-1	4	-9	0
O=C1CC(/C=C/c2ccccc2)(C(=O)NC2CCCC2)N1c1ccc(S(=O)(=O)N2CCCC2)cc1 (stereo not drawn)	90*	31	-12	7	Lipid drop inh=84*;AML12 cytotox=-0.81
CC1(C)CN(c2ccc(C(=O)c3ccccc3)cc2)C1=O	-15	5	-11	-2
CCOc1ccc(CCNC(=O)C(C)n2nc(C)n3c(cc4occc43)c2=O)cc1OCC (stereo not drawn)	58*	5	-5	2	Lipid drop inh=94*;AML12 cytotox=-0.17;AML12 tox conf=8
CCOc1ccc(CCNC(=O)CN2C(=O)NC(CCSC)C2=O)cc1OCC (stereo not drawn)	85*	-1	-14	-3	Lipid drop inh=100*;AML12 cytotox=0.33;AML12 tox conf=14
COc1ccc(-c2cc(C(F)(F)F)nc(SCc3cccc(C(=O)O)c3)n2)cc1	x	0	-10	6
COc1ccc(CCC(=O)N2CCN(S(=O)(=O)c3ccc(C)cc3)CC2)cc1	x	-4	x	x
Cc1cc(C(=O)NC2CCCc3c2cnn3-c2ccc(C)c(C)c2)nc(C)n1 (stereo not drawn)	58*	1	-15	2	Lipid drop inh=62;AML12 cytotox=-1.1;AML12 tox conf=0
OCCCNc1cc(-c2ccnc(Nc3cccc(Cl)c3)n2)ccn1	77*	21	-21	1	Lipid drop inh=90*;AML12 cytotox=27*
CCCCCn1c(N)c(-c2nc3ccccc3s2)c2c([N+](=O)[O-])nn(CC)c(=O)c21	72*	25	11	0	Lipid drop inh=73*;AML12 cytotox=-0.72;AML12 tox conf=-14
O=C(c1cc2cc([N+](=O)[O-])ccc2oc1=O)N1CCOCC1	13	13	0	0
COc1ccc(C)cc1NC(=O)Nc1ccc(C(=O)N2CCCC2)cc1	70*	2	1	-2	Lipid drop inh=95*;AML12 cytotox=0.3;AML12 tox conf=29
O=C(CN1CCCCC1)Nc1c2c(nc3ccccc13)N(c1ccccc1)CC2	-5	6	-34	-1
C=CCn1c(O)c2ccc(C(=O)N=NC(=O)c3ccc(F)cc3)cc2c1O	x	5	x	2
O=C1N=C(N2CCOCC2)S/C1=C/c1ccc(-c2ccccc2Cl)o1	11	28	-9	34*
CC(=O)Nc1cccc(C(=O)/C=C/c2ccco2)c1	x	5	-9	12

Bioassay records from PubChem.
